Experimental data taken from ChEMBL document CHEMBL5230166, “Novel quinoline-piperazine hybrids: the design, synthesis and evaluation of antibacterial and antituberculosis properties” (RSC Med Chem, 2023).
Converted amounts (≈) assume the structure as drawn.

Experiments:
[1] = tested on: Staphylococcus aureus; experiment: Antibacterial activity against methicillin resistant Staphylococcus aureus ATCC 33591 assessed as inhibition of bacterial growth incubated for 22 to 24 hrs; assay type: functional; details: time 22-24 hrs
Outline: (§1)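 Broth microdilution MIC. Strains were subcultured on Soybean Casein Digest Agar, and inocula were taken from mid-log culture, adjusted to McFarland (~10⁸ CFU/mL), then diluted to ~10⁵ CFU/mL. Serial dilutions ran from 64 to 0.03 µg/mL. Plates were incubated 22–24 h at 37 °C, in triplicate. MIC was the lowest concentration with no visible growth.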

[2] = tested on: Acinetobacter baumannii; experiment: Antibacterial activity against clinical isolate Acinetobacter baumannii BAA 747 assessed as inhibition of bacterial growth incubated for 22 to 24 hrs; assay type: functional; details: time 22-24 hrs
[3] = tested on: Staphylococcus aureus; experiment: Antibacterial activity against methicillin sensitive Staphylococcus aureus ATCC 29213 assessed as inhibition of bacterial growth incubated for 22 to 24 hrs; assay type: functional; details: time 22-24 hrs
Outline: (§2)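 Broth MIC referenced to an earlier protocol. Inocula come from mid-log cultures sub-cultured on soybean casein digest agar, adjusted to McFarland (~10⁸ CFU/mL), then diluted to ~10⁵ CFU/mL. Compounds and controls are serially diluted from 64 to 0.03 µg/mL. Tested in triplicate, read after 22–24 h at 37 °C. MIC is the lowest concentration with no visible growth.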

[4] = tested on: Mycobacterium tuberculosis; experiment: Antibacterial activity against Mycobacterium tuberculosis H37Rv ATCC 25618 assessed as inhibition of bacterial growth incubated for 2 days by CLSI protocol based broth microdilution method; assay type: functional; details: H37Rv ATCC 25618, 48 h, time 2 day
[5] = tested on: Pseudomonas aeruginosa; experiment: Antibacterial activity against clinical isolate Pseudomonas aeruginosa AB 645 assessed as inhibition of bacterial growth incubated for 22 to 24 hrs; assay type: functional; details: time 22-24 hrs
[6] = tested on: Escherichia coli; experiment: Antibacterial activity against clinical isolate Escherichia coli AB 117 assessed as inhibition of bacterial growth incubated for 22 to 24 hrs; assay type: functional; details: time 22-24 hrs
[7] = tested on: Klebsiella pneumoniae; experiment: Antibacterial activity against clinical isolate Klebsiella pneumoniae AB 356 assessed as inhibition of bacterial growth incubated for 22 to 24 hrs; assay type: functional; details: time 22-24 hrs
[8] = tested on: Enterococcus faecium; experiment: Antibacterial activity against Enterococcus faecium ATCC 49624 assessed as inhibition of bacterial growth incubated for 22 to 24 hrs; assay type: functional; details: time 22-24 hrs; outline: as §2
[9] = tested on: Mycolicibacterium smegmatis; experiment: Antibacterial activity against Mycobacterium smegmatis ATCC 607 assessed as inhibition of bacterial growth incubated for 2 days by CLSI protocol based broth microdilution method; assay type: functional; details: ATCC 607, 48 h, time 2 day
Outline: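 CLSI broth microdilution in Middlebrook 7H9 with 10% ADC. Compounds are dissolved in DMSO at 4.0 mg/mL (stock) and serially diluted from 64 to 0.015 µg/mL. Inoculum is ~10⁵ CFU/mL, checked by plating on 7H11 agar. Rifampin and levofloxacin are positive controls; drug-free broth with DMSO is the negative control. Growth inhibition is read after 2 days at 37 °C as MIC.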

[10] = tested on: Enterococcus faecalis; experiment: Antibacterial activity against vancomycin resistant Enterococcus faecalis ATCC 700802 assessed as inhibition of bacterial growth incubated for 22 to 24 hrs; assay type: functional; details: time 22-24 hrs; outline: as §1
[11] = tested on: Moraxella catarrhalis; experiment: Antibacterial activity against Moraxella catarrhalis ATCC 25238 assessed as inhibition of bacterial growth incubated for 22 to 24 hrs; assay type: functional; details: time 22-24 hrs; outline: as §2
[12] = tested on: Staphylococcus epidermidis; experiment: Antibacterial activity against clinical isolate methicillin resistant Staphylococcus epidermidis AB 735 assessed as inhibition of bacterial growth incubated for 22 to 24 hrs; assay type: functional; details: time 22-24 hrs
[13] = tested on: HepG2; experiment: Cytotoxicity against human HepG2 cells assessed as cell viability at 143 uM relative to control; details: hepg2, 143 µM
[14] = tested on: HEK293; experiment: Cytotoxicity against HEK293 cells assessed as inhibition of cell growth upto 64 ug/ml; assay type: toxicity, cell-based; details: human, dose < 64 µg/ml
[15] = tested on: A549; experiment: Cytotoxicity against human A549 cells assessed as cell viability at 143 uM relative to control; details: a549, 143 µM
[16] = Cytotoxicity against human A549 cells assessed as inhibition of cell growth at 64 ug/ml relative to control; assay type: toxicity, cell-based; details: at 64 µg/mL, read-out: Activity
Outline: (§3)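 MTT proliferation assay. A549 cells are seeded at 10000 cells/well and allowed to adhere at 37 °C, 5% CO₂. Compounds are added at 64 to 1 µg/mL (143 to 4.6 µM) in triplicate, with a DMSO vehicle control. Incubation is 24 h, then MTT (1 mg/mL) is added for 3 h at 37 °C.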

[17] = tested on: HEK293; experiment: Cytotoxicity against HEK293 cells assessed as cell viability at 143 uM relative to control; details: human, hek293, 143 µM
[18] = Cytotoxicity against human HepG2 cells assessed as inhibition of cell growth at 64 ug/ml relative to control; assay type: toxicity, cell-based; details: at 64 µg/mL, read-out: Activity
Outline: (§4)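 MTT proliferation assay on HEK293 (normal embryonic kidney) or HepG2 (liver cancer) cells. Cells are seeded at 10000 cells/well and adhered at 37 °C, 5% CO₂. Compounds are tested at 64 to 1 µg/mL (143 to 4.6 µM) in triplicate, with a DMSO vehicle control. Incubation is 48 h, followed by MTT (1 mg/mL) for 3 h at 37 °C.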

[19] = tested on: A549; experiment: Cytotoxicity against human A549 cells assessed as inhibition of cell growth upto 32 ug/ml; assay type: toxicity, cell-based; details: dose < 32 µg/ml; outline: as §3
[20] = tested on: HepG2; experiment: Cytotoxicity against human HepG2 cells assessed as inhibition of cell growth upto 32 ug/ml; assay type: toxicity, cell-based; details: dose < 32 µg/ml; outline: as §4

SMILES	MIC [1]	MIC [2]	MIC [3]	MIC [4]	MIC [5]	MIC [6]	MIC [7]	MIC [8]	MIC [9]	MIC [10]	MIC [11]	MIC [12]	viability [13]	Activity [14]	viability [15]	inhibition at 64 ug/ml [16]	viability [17]	inhibition at 64 ug/ml [18]	Activity [19]	Activity [20]
COc1cc(CN2CCN(C(=O)c3cccc(Cl)c3)CC2)nc2ccc(F)cc12	> 64 µg/mL	> 64 µg/mL	> 64 µg/mL	> 64 µg/mL	> 64 µg/mL	> 64 µg/mL	> 64 µg/mL	> 64 µg/mL	> 64 µg/mL	> 64 µg/mL	64 µg/mL (≈ 155 µM)	> 64 µg/mL	–	–	–	–	–	–	–	–
COc1cc(CN2CCN(C(=O)c3cccc(F)c3)CC2)nc2ccc(F)cc12	> 64 µg/mL	> 64 µg/mL	> 64 µg/mL	> 64 µg/mL	> 64 µg/mL	> 64 µg/mL	> 64 µg/mL	> 64 µg/mL	> 64 µg/mL	> 64 µg/mL	> 64 µg/mL	> 64 µg/mL	–	–	–	–	–	–	–	–
COc1ccc(C(=O)N2CCN(Cc3cc(OC)c4cc(F)ccc4n3)CC2)cc1	> 64 µg/mL	> 64 µg/mL	> 64 µg/mL	> 64 µg/mL	> 64 µg/mL	> 64 µg/mL	> 64 µg/mL	> 64 µg/mL	> 64 µg/mL	> 64 µg/mL	> 64 µg/mL	> 64 µg/mL	–	–	–	–	–	–	–	–
COc1cc(CN2CCN(C(=O)c3ccccc3F)CC2)nc2ccc(F)cc12	> 64 µg/mL	> 64 µg/mL	> 64 µg/mL	> 64 µg/mL	> 64 µg/mL	> 64 µg/mL	> 64 µg/mL	> 64 µg/mL	> 64 µg/mL	> 64 µg/mL	> 64 µg/mL	> 64 µg/mL	–	–	–	–	–	–	–	–
COc1cc(CN2CCN(S(=O)(=O)c3ccccc3F)CC2)nc2ccc(F)cc12	0.06 µg/mL (≈ 0.138 µM)	> 64 µg/mL	0.5 µg/mL (≈ 1.15 µM)	1 µg/mL (≈ 2.31 µM)	> 64 µg/mL	16 µg/mL (≈ 36.9 µM)	> 64 µg/mL	0.5 µg/mL (≈ 1.15 µM)	0.5 µg/mL (≈ 1.15 µM)	2 µg/mL (≈ 4.61 µM)	0.03 µg/mL (≈ 0.0692 µM)	16 µg/mL (≈ 36.9 µM)	91.8%	Non-Toxic	88.6%	< 12%	99.5%	< 12%	Non-Toxic	Non-Toxic
COc1cc(CN2CCN(C(=O)c3ccccc3C)CC2)nc2ccc(F)cc12	> 64 µg/mL	> 64 µg/mL	> 64 µg/mL	> 64 µg/mL	> 64 µg/mL	> 64 µg/mL	> 64 µg/mL	> 64 µg/mL	> 64 µg/mL	> 64 µg/mL	> 64 µg/mL	> 64 µg/mL	–	–	–	–	–	–	–	–
COc1ccc2nc(CN3CCN(S(=O)(=O)c4ccccc4F)CC3)cc(OC)c2c1	8 µg/mL (≈ 18 µM)	> 64 µg/mL	0.03 µg/mL (≈ 0.0673 µM)	0.063 µg/mL (≈ 0.141 µM)	> 64 µg/mL	8 µg/mL (≈ 18 µM)	> 64 µg/mL	2 µg/mL (≈ 4.49 µM)	0.031 µg/mL (≈ 0.0696 µM)	1 µg/mL (≈ 2.24 µM)	0.06 µg/mL (≈ 0.135 µM)	32 µg/mL (≈ 71.8 µM)	97.7%	Non-Toxic	91.1%	< 12%	100.8%	< 12%	Non-Toxic	Non-Toxic
